The record followed here is ChEMBL document CHEMBL4390647, “Efficient click chemistry towards novel 1H-1,2,3-triazole-tethered 4H-chromene-d-glucose conjugates: Design, synthesis and evaluation of in vitro antibacterial, MRSA and antifungal activities” (Eur J Med Chem, 2019).

In brackets after ≈: the same amount, converted by molar mass. Some results are limits rather than exact numbers.

What all share (type): functional
Assay [1] relates to Aspergillus flavus. Put plainly: Antifungal activity against Aspergillus flavus ATCC 64025 after 24 to 48 hrs by broth microdilution method.
The subject of assay [2] is Candida albicans. Put plainly: Antifungal activity against Candida albicans SUCC 2303 after 24 to 48 hrs by broth microdilution method.
Assay [3] has as its system Candida albicans. As to the kind of experiment: Antifungal activity against Candida albicans ATCC 1912 after 24 to 48 hrs by broth microdilution method.
Assay [4] concerns Candida albicans. As to the kind of experiment: Antifungal activity against Candida albicans SUCC 625 after 24 to 48 hrs by broth microdilution method.
Assay [5] deals with Candida albicans. As to the kind of experiment: Antifungal activity against Candida albicans ATCC 1905 after 24 to 48 hrs by broth microdilution method.
Assay [6] is described as follows: Antioxidant activity assessed as DPPH radical scavenging activity measured after 30 mins by spectrophotometric method.
Assay [7] has as its system Candida albicans. Put plainly: Antifungal activity against Candida albicans NCIM3471 by standard agar method.
Assay [8] relates to Candida albicans. As to the kind of experiment: Antifungal activity against Candida albicans ATCC 7754 after 72 hrs by agar dilution method. The following applies: ATCC 7754, 72 h. The method, boiled down:
(§1)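 Agar dilution on Sabouraud dextrose agar, with compounds at […] to 0.78 μM in twofold steps. Fungal suspensions at 10 CFU/mL as printed were applied to the compound-containing plates. Incubation at 35°C; MIC read after 72 h. Three experiments.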

The subject of another assay is Saccharomyces cerevisiae. Put plainly: Antifungal activity against Saccharomyces cerevisiae SH 20 after 72 hrs by agar dilution method. As to conditions: SH 20, 72 h. Put shortly:
as §1

For assay [9], the system named is Aspergillus niger. As to the kind of experiment: Antifungal activity against Aspergillus niger ATCC 439 measured after 72 hrs by agar dilution method. As to conditions: ATCC 439, 72 h. Put shortly: as §1
Assay [10] has as its system Aspergillus flavus. Put plainly: Antifungal activity against Aspergillus flavus ATCC 204304 measured after 72 hrs by agar dilution method. As to conditions: ATCC 204304, 72 h. The method, boiled down: as §1
Assay [11] deals with Aspergillus niger. Put plainly: Antifungal activity against Aspergillus niger NCIM1196 by standard agar method.

In the case of `N#CC1=C(N)Oc2ccc3ccccc3c2C1c1ccccc1` (stereo not drawn), the MIC against Aspergillus flavus [1], in the assay with Candida albicans [2], against Candida albicans [3], in the assay with Candida albicans [4] and with Candida albicans [5] was > 1 µg/mL each time.

`CCOC(=O)c1cc2ccc(OCc3cn(Cc4ccc([N+](=O)[O-])cc4)nn3)cc2oc1=O`: in assay [6], the IC50 worked out at 15 µg/mL (≈ 33.3 µM).

In the case of `Cc1cc(C(C)(C)C)c(O)c(C(C)(C)C)c1` [BUTYLATED HYDROXYTOLUENE], in [6], the IC50 came to 16.47 µg/mL (≈ 74.7 µM).

Turning to `OC(Cn1cncn1)(Cn1cncn1)c1ccc(F)cc1F` [FLUCONAZOLE], the MIC against Candida albicans [7] was 12.5 µg/mL (≈ 40.8 µM); against Candida albicans [8], 0.78 µM (≈ 0.239 µg/mL); against Saccharomyces cerevisiae, 0.78 µM (≈ 0.239 µg/mL); with Aspergillus niger [9] it was 1.56 µM (≈ 0.478 µg/mL); with Aspergillus flavus [10], 0.78 µM (≈ 0.239 µg/mL); against Aspergillus niger [11], 12.5 µg/mL (≈ 40.8 µM).
